Source: article PMC5987874 (The Journal of General Physiology, 2018)
Substitutions are numbered along the chain they refer to. Where two headings read alike, the source gives them in different places.

Columns and labels:
human Hv1 D123H-H193A = target: T1, human Hv1 D123H-H193A (Homo sapiens, UniProt Q96D96, D123H/H193A); experiment: Whole-cell voltage clamp, Zn^2+ modulation of GAQ gating; type: cell-based
T1 sequence (Q96D96 1-273 D123H/H193A): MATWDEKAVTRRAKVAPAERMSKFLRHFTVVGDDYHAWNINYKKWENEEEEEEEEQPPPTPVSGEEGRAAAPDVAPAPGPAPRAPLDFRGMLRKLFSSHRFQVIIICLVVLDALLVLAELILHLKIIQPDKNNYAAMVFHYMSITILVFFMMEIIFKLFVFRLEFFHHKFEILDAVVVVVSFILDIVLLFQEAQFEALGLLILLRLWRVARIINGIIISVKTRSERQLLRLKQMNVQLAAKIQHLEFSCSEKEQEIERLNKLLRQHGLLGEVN
Outline: (§1)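 Whole-cell patch clamp at ~21°C. Pipette and bath (mM): ~80 TMA-MeSO3, 100 Bis-Tris, 8 HCl, pH 6.5, 310–320 mOsm. ZnCl2 was diluted into bath solution and applied by gravity superfusion, at least 2 min per change. Test step voltage was set per construct from its V0.5. G_STEP = end-of-step current/(V−V_REV). Effect = 1 − G_Zn/G_control, fitted to the Hill equation. IC50 and nH are means ± SEM from separate cells. ΔpIC50 was tested by unpaired t test, P<0.05.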

[1] = target: T2, human Hv1 H193A (H^3.71A) (Homo sapiens, UniProt Q96D96, H193A); details: ref Ramsey et al., 2006; cited from earlier work
T2 sequence (Q96D96 1-273 H193A): T1 sequence (Q96D96 1-273 D123H/H193A) with H123D

[2] = target: T3, human Hv1 E196H (E^4.38H) (Homo sapiens, UniProt Q96D96, E196H); experiment: Whole-cell voltage clamp, Zn^2+ modulation of GAQ gating; type: cell-based
T3 sequence (Q96D96 1-273 E196H): T1 sequence (Q96D96 1-273 D123H/H193A) with H123D, A193H, E196H
Outline: as §1

[3] = target: T4, human Hv1 D112N (D^1.51N) (Homo sapiens, UniProt Q96D96, D112N); experiment: Whole-cell voltage clamp, Zn^2+ modulation of GAQ gating; type: cell-based
T4 sequence (Q96D96 1-273 D112N): T1 sequence (Q96D96 1-273 D123H/H193A) with D112N, H123D, A193H
Outline: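 Zn2+ effect was read from tail current, not end-of-step current. Whole-cell recording at ~21°C with pH 6.5 pipette and bath solutions (mM: ~80 TMA-MeSO3, 100 Bis-Tris, 8 HCl). ZnCl2 was diluted in bath solution and gravity-superfused, at least 2 min per change. Concentration–response was fitted to the Hill equation, with IC50 values from separate cells. ΔpIC50 was compared by unpaired Student's t test, P<0.05.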

human Hv1 D185H-H193A = target: T5, human Hv1 D185H-H193A (Homo sapiens, UniProt Q96D96, D185H/H193A); experiment: Whole-cell voltage clamp, Zn^2+ modulation of GAQ gating; type: cell-based
T5 sequence (Q96D96 1-273 D185H/H193A): T1 sequence (Q96D96 1-273 D123H/H193A) with H123D, D185H
Outline: as §1

[4] = target: T6, human Hv1 D185H (D^3.61H) (Homo sapiens, UniProt Q96D96, D185H); experiment: as above; type: cell-based
T6 sequence (Q96D96 1-273 D185H): T1 sequence (Q96D96 1-273 D123H/H193A) with H123D, D185H, A193H
Outline: as §1

[5] = VSTEP 80 mV, calculated as log (IC50)
[6] = read-out: Mean IC50 @ VSTEP, VSTEP 80 mV, pH 6.5, mean of fits in separate cells
[7] = read-out: IC50, fit of the mean data to a Hill function, Fig. 4D

- Mean ΔpIC50 = (pIC50_1 - pIC50_2) (human Hv1 D123H-H193A; D123H-H193A vs H193A): 0.47
- nH, fit of the mean data to a Hill function (human Hv1 D123H-H193A; Fig. 4B): 0.9
- Hill value (human Hv1 D123H-H193A; VSTEP 80 mV): 1.06
- pIC50 (human Hv1 D123H-H193A; [5]): −4.54
- IC50 (human Hv1 D123H-H193A; read-out: IC50, fit of the mean data to a Hill function, Fig. 4B): 28.6 µM
- IC50 (human Hv1 D123H-H193A; [6]): 36 µM
- Mean ΔpIC50 = (pIC50_1 - pIC50_2) ([2]; E196H vs WT): −0.43
- Hill value ([2]; VSTEP 100 mV): 0.63
- pIC50 ([2]; VSTEP 100 mV, calculated as log (IC50)): −4.63
- Mean ΔpIC50 = (pIC50_1 - pIC50_2) ([3]; D112N vs WT): −0.03
- Hill value ([3]; VSTEP 140 mV, determined from tail current): 0.76
- pIC50 ([3]; VSTEP 140 mV, determined from tail current, calculated as log (IC50)): 5.03
- IC50 ([3]; read-out: Mean IC50 @ VSTEP, VSTEP 140 mV, pH 6.5, determined from tail current): 9.5 µM
- Mean ΔpIC50 = (pIC50_1 - pIC50_2) (human Hv1 D185H-H193A; D185H-H193A vs D185H): −0.84
- Mean ΔpIC50 = (pIC50_1 - pIC50_2) (human Hv1 D185H-H193A; D185H-H193A vs H193A): 0.52
- nH, fit of the mean data to a Hill function (human Hv1 D185H-H193A; Fig. 4D): 0.6
- Hill value (human Hv1 D185H-H193A; VSTEP 80 mV): 0.60
- pIC50 (human Hv1 D185H-H193A; [5]): −4.54
- IC50 (human Hv1 D185H-H193A; [7]): 26.7 µM
- IC50 (human Hv1 D185H-H193A; [6]): 37.9 µM
- nH, fit of the mean data to a Hill function ([4]; Fig. 4D): 0.6
- Hill value ([4]; VSTEP 120 mV): 0.77
- pIC50 ([4]; VSTEP 120 mV, calculated as log (IC50)): 5.38
- IC50 [4, 7]: 6.5 µM
Structure (SMILES): [Cl-].[Cl-].[Zn+2] [Zn^2+, ZnCl2]
- decrease of Zn^2+ potency by single mutation [1]: 10- to 30 fold
